Converted amounts (≈) assume the structure as drawn.

The test system of assay [1] is Radical scavenging activity. As to the kind of experiment: Antioxidant activity assessed as DPPH free radical scavenging activity relative to control. It is filed as functional. An outline of the steps: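 Test samples in EtOH mixed with 100 µM ethanolic DPPH, incubated 30 min at 37 °C; absorbance read at 515 nm. Percent inhibition calculated against ethanol-treated control; IC50 taken as concentration scavenging 50% of DPPH radicals.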

Assay [2] in a line: Antioxidant activity assessed as superoxide anion scavenging activity by xanthine oxidase oxidation system relative to control. The format is functional. A digest of the protocol:
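Superoxide produced by xanthine oxidase (1.4 × 10-8 units) with 0.1 mM xanthine in 40 mM sodium carbonate buffer pH 10.2 containing 0.1 mM EDTA, 50 µg/mL BSA and […]; 20 min at 25 °C, stopped with CuCl2. Formazan read at 560 nm; IC50 as concentration scavenging 50% of superoxide.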

The nature of assay [3]: Antioxidant activity assessed as inhibition of 2,2'-azobis(2-amidinopropane)dihydrochloride-induced lipid peroxidation at 3.125 ug/ml by ferric thiocyanate system relative to control. It is filed as functional. A digest of the protocol: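 Linoleic acid emulsified in Tween, peroxidation induced by AAPH; oxidation followed by ferric thiocyanate method.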
In assay [4] the target is Human immunodeficiency virus type 1 integrase (Human immunodeficiency virus 1, UniProt Q7ZJM1). Put plainly: Inhibition of HIV1 recombinant integrase expressed in Escherichia coli.
Chain of Human immunodeficiency virus type 1 integrase (Q7ZJM1 whole entry): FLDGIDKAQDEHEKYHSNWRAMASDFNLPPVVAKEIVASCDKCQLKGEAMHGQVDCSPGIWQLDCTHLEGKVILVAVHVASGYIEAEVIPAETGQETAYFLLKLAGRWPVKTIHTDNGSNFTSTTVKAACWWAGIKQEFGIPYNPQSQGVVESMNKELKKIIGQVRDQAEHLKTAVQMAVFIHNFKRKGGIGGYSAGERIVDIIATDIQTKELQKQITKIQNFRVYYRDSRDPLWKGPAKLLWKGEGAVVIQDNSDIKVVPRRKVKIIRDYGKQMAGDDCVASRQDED

For the compound `O=c1c(O)c(-c2ccc(O)c(O)c2)oc2cc(O)cc(O)c12` [QUERCETIN], the IC50 in assay [1] was 5.9 µg/mL (≈ 19.5 µM); in assay [2], greater than 50 µg/mL. Further, the inhibition in assay [3] is 54.2%.
Taken in the same sequence, the figures for `O=C1O[C@H]([C@@H](O)CO)C(O)=C1O` [ASCORBIC ACID] were 5.5 µg/mL (≈ 31.2 µM), greater than 50 µg/mL and 44.1%.
Taken in the same sequence, the figures for `Oc1ccc(/C=C/c2cc(O)cc(O)c2)cc1` [RESVERATROL] were 17.1 µg/mL (≈ 74.9 µM), 37.9 µg/mL (≈ 166 µM) and 39.1%.
Turning to VITAMIN E [listing 1 of 2 here], the inhibition in assay [3] was 61.2%.
As to `O=C(/C=C/c1ccc(O)c(O)c1)O[C@H]1[C@H](O)C[C@](O)(C(=O)O)C[C@H]1OC(=O)/C=C/c1ccc(O)c(O)c1`, the IC50 in assay [1] is 5.9 µg/mL (≈ 11.4 µM); in assay [2] it was 3.3 µg/mL (≈ 6.39 µM); in assay [4], 10.5 µM. Further, the inhibition in assay [3] amounted to 51.7%.
Turning to `CCOC(=O)[C@@]1(O)C[C@@H](OC(=O)/C=C/c2ccc(O)c(O)c2)[C@H](O)[C@H](OC(=O)/C=C/c2cc(OC)c(O)c(OC)c2)C1`, the IC50 is 9.5 µg/mL (≈ 16.1 µM) in assay [1], 2.7 µg/mL (≈ 4.59 µM) in assay [2] and 80.5 µM in assay [4]. Besides, the inhibition in assay [3] was 53.8%.
Taken in the same sequence, the figures for `COC(=O)[C@@]1(O)C[C@@H](OC(=O)/C=C/c2ccc(O)c(O)c2)[C@H](O)[C@H](OC(=O)/C=C/c2cc(OC)c(O)c(OC)c2)C1` were 8.5 µg/mL (≈ 14.8 µM), 2.2 µg/mL (≈ 3.83 µM), 41.1 µM and 54.7%.
As to `COC(=O)C1=CO[C@@H](O[C@@H]2O[C@H](CO)[C@@H](O)[C@H](O)[C@H]2O)[C@@H]2C(CO)=CC[C@H]12` [GENIPOSIDE], the IC50 in assay [1] was greater than 50 µg/mL; in assay [2], greater than 50 µg/mL; in assay [4] it was greater than 257 µM. Moreover, the inhibition in assay [3] is 2%.
Consider `O=c1c(O[C@@H]2O[C@H](CO)[C@@H](O)[C@H](O)[C@H]2O)c(-c2ccc(O)c(O)c2)oc2cc(O)cc(O)c12` [ISOQUERCETIN], for which the values for the IC50 in assay [1] and in assay [2] were 16.6 µg/mL (≈ 35.7 µM) and 3.4 µg/mL (≈ 7.32 µM), respectively. Moreover, the inhibition in assay [3] worked out at 49.9%.
Taken in the same sequence, the figures for `O=C(O)/C=C/c1ccc(O)c(O)c1` [CAFFEIC ACID] were 3.2 µg/mL (≈ 17.8 µM), 0.5 µg/mL (≈ 2.78 µM) and 54.1%.
For `CCOC(=O)[C@]1(O)C[C@@H](O)[C@@H](OC(=O)/C=C/c2cc(OC)c(O)c(OC)c2)[C@H](OC(=O)/C=C/c2ccc(O)c(O)c2)C1`, the IC50 in assay [1] is 6.1 µg/mL (≈ 10.4 µM); in assay [2], 2 µg/mL (≈ 3.4 µM); in assay [4], 73.9 µM. In assay [3], the inhibition worked out at 54.9%.
The corresponding values for `CCOC(=O)[C@]1(O)C[C@@H](O)[C@@H](O)[C@H](OC(=O)/C=C/c2ccc(O)c(O)c2)C1` [ETHYL CHLOROGENATE] are 7.1 µg/mL (≈ 18.6 µM), 1 µg/mL (≈ 2.62 µM), 116 µM and 51.1%.
For the compound `O=C(/C=C/c1ccc(O)c(O)c1)O[C@@H]1C[C@](O)(C(=O)O)C[C@@H](OC(=O)/C=C/c2ccc(O)c(O)c2)[C@H]1O`, the half-inhibitory concentration (IC50) in assay [1] was 5.6 µg/mL (≈ 10.8 µM); in assay [2], 2.9 µg/mL (≈ 5.62 µM); in assay [4], 11.4 µM. In assay [3], the inhibition worked out at 51.5%.
In the case of `COc1cc(C(=O)O)ccc1O[C@@H]1O[C@H](COC(=O)/C=C/c2cc(OC)c(O)c(OC)c2)[C@@H](O)[C@H](O)[C@H]1O`, the IC50 is 22.7 µg/mL (≈ 42.3 µM) in assay [1], 46.3 µg/mL (≈ 86.3 µM) in assay [2] and greater than 186 µM in assay [4]. Moreover, in assay [3], the inhibition was determined as 38.4%.
The corresponding values for `COC(=O)[C@]1(O)C[C@@H](O)[C@@H](OC(=O)/C=C/c2cc(OC)c(O)c(OC)c2)[C@H](OC(=O)/C=C/c2ccc(O)c(O)c2)C1` are 8.3 µg/mL (≈ 14.4 µM), 1.8 µg/mL (≈ 3.13 µM), 33.8 µM and 56%.
Taken in the same sequence, the figures for `O=C(O)C1=CO[C@@H](O[C@@H]2O[C@H](CO)[C@@H](O)[C@H](O)[C@H]2O)[C@@H]2C(CO)=CC[C@H]12` [GENIPOSIDIC ACID] were greater than 50 µg/mL, greater than 50 µg/mL, greater than 267 µM and 4.8%.
As for VITAMIN E [listing 2 of 2 here], the IC50 in assay [1] is 9.4 µg/mL; in assay [2], greater than 50 µg/mL.
For `O=C(O)c1ccc(O)c(O)c1` [PROTOCATECHUIC ACID], the concentration for half-maximal inhibition (IC50) in assay [1] turned out to be 6.9 µg/mL (≈ 44.8 µM); in assay [2], 13 µg/mL (≈ 84.3 µM). Also, the inhibition in assay [3] turned out to be 38.1%.

The values above are taken from ChEMBL document CHEMBL1157317, “Vanillic acid glycoside and quinic acid derivatives from Gardeniae Fructus” (J Nat Prod, 2006).
